Data set [1] can be described thus: Inhibition of recombinant full-length Plasmodium falciparum 3D7 CLK3 using ULight-labelled CFFKNIVTPRTPPPSQGK as substrate measured after 1 hr by TR-FRET assay. An outline of the steps: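 Peptide substrate plus cold ATP with serially diluted inhibitor, 37 °C for 1 h. Stopped with 30 mM EDTA and Eu-anti-phospho antibody (3 nM), 1 h RT, read 665 nm emission. Normalised to no-kinase/no-inhibitor wells; three independent experiments in triplicate, mean ± SEM.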
(In TR-FRET formats the signal depends on donor and acceptor labels being close together.)

A short description of data set [2]: Distribution coefficient, log D of the compound at pH 7.4 by HPLC method. It is filed as physicochemical. The conditions noted are these: octanol/water.
In data set [3] the test system is Plasmodium falciparum. As to the kind of experiment: Antimalarial activity against Plasmodium falciparum isolate GB0006 assessed as reduction in parasitemia at 1 to 10 times EC50 supplemented with fresh medium containing compounds every 24 hrs for 72 hrs relative to control. Format: functional. The essentials:
(§1)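 Parasite reduction ratio setup: cryopreserved clinical isolates thawed and cultured at least one cycle (~48 h ± 2); new rings 0–3 h post-invasion taken as t = 0. […] 24 h arm: drug removed by two washes; 48 and 72 h arms: fresh drug every 24 h.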

For data set [4], the system named is Plasmodium falciparum. As to the kind of experiment: Antimalarial activity against Plasmodium falciparum isolate GB0004 assessed as reduction in parasitemia at 1 to 10 times EC50 supplemented with fresh medium containing compounds every 24 hrs for 72 hrs relative to control. Format: functional. An outline of the steps:
as §1

Data set [5] deals with Plasmodium falciparum. Put plainly: Antimalarial activity against Plasmodium falciparum isolate GB0021 assessed as reduction in parasitemia at 1 to 10 times EC50 supplemented with fresh medium containing compounds every 24 hrs for 72 hrs relative to control. It is filed as functional. The essentials:
as §1

Data set [6] relates to Plasmodium falciparum. Put plainly: Antimalarial activity against Plasmodium falciparum isolate GB0048 assessed as reduction in parasitemia at 1 to 10 times EC50 supplemented with fresh medium containing compounds every 24 hrs for 72 hrs relative to control. It is filed as functional. The essentials:
as §1

Data set [7] relates to Plasmodium falciparum. Put plainly: Antimalarial activity against Plasmodium falciparum isolate GB0071 assessed as reduction in parasitemia at 1 to 10 times EC50 supplemented with fresh medium containing compounds every 24 hrs for 72 hrs relative to control. It is filed as functional. An outline of the steps: as §1
In data set [8] the test system is Plasmodium falciparum. As to the kind of experiment: Antimalarial activity against Plasmodium falciparum isolate GB0087 assessed as reduction in parasitemia at 1 to 10 times EC50 supplemented with fresh medium containing compounds every 24 hrs for 72 hrs relative to control. It is filed as functional. An outline of the steps: as §1
Data set [9] relates to Plasmodium falciparum. As to the kind of experiment: Antimalarial activity against Plasmodium falciparum isolate GB0020 assessed as reduction in parasitemia at 1 to 10 times EC50 supplemented with fresh medium containing compounds every 24 hrs for 72 hrs relative to control. Format: functional, organism-based. An outline of the steps: as §1
Data set [10] relates to Plasmodium falciparum. As to the kind of experiment: Antimalarial activity against Plasmodium falciparum isolate GB002 assessed as reduction in parasitemia at 1 to 10 times EC50 supplemented with fresh medium containing compounds every 24 hrs for 72 hrs relative to control. It is filed as functional, organism-based. The essentials: as §1
Data set [11] has as its system Plasmodium falciparum. As to the kind of experiment: Antimalarial activity against Plasmodium falciparum isolate GB0026 assessed as reduction in parasitemia at 1 to 10 times EC50 supplemented with fresh medium containing compounds every 24 hrs for 72 hrs relative to control. Format: functional, organism-based. An outline of the steps:
as §1

In data set [12] the test system is Plasmodium falciparum. As to the kind of experiment: Antimalarial activity against chloroquine-sensitive synchronized ring stage of Plasmodium falciparum 3D7 incubated for 48 to 52 hrs by SYBR green 1 dye based assay. It is filed as functional, organism-based.
Data set [13] deals with Plasmodium falciparum. As to the kind of experiment: Antimalarial activity against Plasmodium falciparum isolate GB0020 assessed as reduction in parasitemia at 1 to 10 times EC50 measured after 24 hrs relative to control. Also noted: scale not given: the % may be the effect or the level left. Format: functional. An outline of the steps: as §1
Data set [14] has as its system Plasmodium falciparum. As to the kind of experiment: Antimalarial activity against Plasmodium falciparum isolate GB002 assessed as reduction in parasitemia at 1 to 10 times EC50 measured after 24 hrs relative to control. It is filed as functional. Also noted: scale not given: the % may be the effect or the level left. The essentials: as §1
The subject of data set [15] is Plasmodium falciparum. As to the kind of experiment: Antimalarial activity against Plasmodium falciparum isolate GB0026 assessed as reduction in parasitemia at 1 to 10 times EC50 measured after 24 hrs relative to control. It is filed as functional. The arrangement: scale not given: the % may be the effect or the level left. An outline of the steps: as §1
Data set [16] deals with Plasmodium falciparum. Put plainly: Antimalarial activity against Plasmodium falciparum isolate GB0020 assessed as reduction in parasitemia at 10 times EC50 measured after 72 hrs. It is filed as functional, organism-based. An outline of the steps: as §1
The subject of data set [17] is Plasmodium falciparum. Put plainly: Antimalarial activity against Plasmodium falciparum isolate GB002 assessed as reduction in parasitemia at 10 times EC50 measured after 72 hrs. Format: functional, organism-based. An outline of the steps:
as §1

In data set [18] the test system is Plasmodium falciparum. Put plainly: Antimalarial activity against Plasmodium falciparum isolate GB0026 assessed as reduction in parasitemia at 10 times EC50 measured after 72 hrs. Format: functional, organism-based. An outline of the steps: as §1

Calls of active or inactive are those of the source. The rule behind the calls is not given here.

Consider `CCOC(=O)c1ccc(-c2ccnc3[nH]c(-c4cc(CN(CC)CC)ccc4OC)cc23)cc1C(C)C`, for which, in [1], the IC50 – broadly, the concentration at which inhibition is half-maximal – was 390 nM and the pIC50 (commonly the IC50 on a negative log10 scale, so that one unit is a factor of ten) is on record as 6.4. The pH-dependent lipophilicity (logD) (in general, lipophilicity at a set pH, counting ionised and neutral species) in data set [2] was found to be 2.45.

For `CCN(CC)Cc1ccc(OC)c(-c2cc3c(-c4ccc(C(=O)O)c(C(C)C)c4)ccnc3[nH]2)c1`, the IC50 in data set [1] stood at 40 nM. Moreover, the pIC50 in data set [1] came out at 7.4. Besides, the pH-dependent lipophilicity (logD) in data set [2] is 0.93. The outcome with Plasmodium falciparum [3], with Plasmodium falciparum [4], in the data set on Plasmodium falciparum [5], in the data set on Plasmodium falciparum [6], in the data set on Plasmodium falciparum [7] and in the data set with Plasmodium falciparum [8] was Active. The outcome in the data set on Plasmodium falciparum [9], in the data set on Plasmodium falciparum [10] and with Plasmodium falciparum [11] was Active.

For `COc1ccc(CN)cc1-c1cc2c(-c3ccc(C(=O)O)c(C(C)C)c3)ccnc2[nH]1`, in data set [1], the concentration for half-maximal inhibition (IC50) came to 76 nM and the pIC50 amounted to 7.1. In addition, the EC50 with Plasmodium falciparum [12] (read-out: EC50) was determined as 2800 nM. In the data set with Plasmodium falciparum [12] (read-out: pEC50 (converted)), the EC50 is 2510 nM. The compound further came in with a logD in data set [2] of 0.61.

As for `CCN(CC)Cc1cccc(-c2cc3c(-c4ccc(C(=O)O)c(C(C)C)c4)ccnc3[nH]2)c1OC`, in data set [1], the IC50 worked out at 17 nM and the pIC50 is on record as 7.7. Besides, in the data set on Plasmodium falciparum [12] (read-out: EC50), the EC50 was determined as 3170 nM. For the same compound, the EC50 with Plasmodium falciparum [12] (read-out: pEC50 (converted)) was 2510 nM. In data set [2], the logD was found to be 0.74.

`COc1ccc(CN(C)C)cc1-c1cc2c(-c3ccc(C(=O)O)c(C(C)C)c3)ccnc2[nH]1`: in data set [1], the IC50 is 29 nM and the negative-log IC50 (pIC50) turned out to be 7.5. Besides, in the data set on Plasmodium falciparum [12] (read-out: EC50), the EC50 was determined as 457 nM. This compound also yielded a log distribution coefficient (logD) in [2] of 0.85.

Regarding `COc1ccccc1-c1cc2c(-c3ccc(C(=O)O)c(C(C)C)c3)ccnc2[nH]1`, in data set [1], the 50% inhibitory concentration (IC50) turned out to be 79 nM and the negative logarithm of the IC50 (pIC50) amounted to 7.1. In the data set on Plasmodium falciparum [12] (read-out: EC50), the EC50 was 1460 nM. Moreover, the EC50 in the data set with Plasmodium falciparum [12] (read-out: pEC50 (converted)) is 1580 nM. The same compound came in with a logD in [2] of 2.45.

`CCN(CC)Cc1ccc(OC)c(-c2cc3c(-c4ccc(-c5nnn[nH]5)c(C(C)C)c4)ccnc3[nH]2)c1`: in [1], the 50% inhibitory concentration (IC50) is 19 nM and the negative logarithm of the IC50 (pIC50) came to 7.7. The pH-dependent lipophilicity (logD) in [2] amounted to 0.93.

For the compound `CCc1nc(N)nc(N)c1-c1ccc(Cl)cc1` [PYRIMETHAMINE], the EC50 with Plasmodium falciparum [12] (read-out: EC50) was determined as 18 nM. In addition, the Activity entry is “>=70%” in the data set on Plasmodium falciparum [3]; “>=70%” in the data set with Plasmodium falciparum [5]; “>=70%” with Plasmodium falciparum [6]; “>=70%” with Plasmodium falciparum [7]; “>=70%” in the data set with Plasmodium falciparum [8]; 45% with Plasmodium falciparum [13]. For the same compound, the values for the Activity in the data set with Plasmodium falciparum [14] and with Plasmodium falciparum [15] were 64% and 36%, respectively. Further, the result in the data set with Plasmodium falciparum [16], in the data set on Plasmodium falciparum [17] and in the data set with Plasmodium falciparum [18] was inactive.

Take `COc1ccc(CN2CCCC2)cc1-c1cc2c(-c3ccc(C(=O)O)c(C(C)C)c3)ccnc2[nH]1`: in [1], the IC50 is 38 nM and the pIC50 worked out at 7.4. The EC50 in the data set on Plasmodium falciparum [12] (read-out: EC50) was 382 nM. This compound also showed a logD in data set [2] of 2.43.

Take `CCN(CC)Cc1cccc(-c2cc3c(-c4ccc(C(=O)O)c(C(C)C)c4)ccnc3[nH]2)c1`: in [1], the 50% inhibitory concentration (IC50) worked out at 25 nM and the negative logarithm of the IC50 (pIC50) came to 7.6. Also, in the data set with Plasmodium falciparum [12] (read-out: EC50), the EC50 came out at 309 nM. Also, the logD in data set [2] came to 0.8.

On to `CCN(CC)Cc1ccc(OC)c(-c2cc3c(-c4ccc(C(=O)O)cc4)ccnc3[nH]2)c1`, for which, in data set [1], the 50% inhibitory concentration (IC50) came to 34 nM and the negative-log IC50 (pIC50) was determined as 7.5. The EC50 in the data set on Plasmodium falciparum [12] (read-out: EC50) is 3270 nM. Also, the pH-dependent lipophilicity (logD) in data set [2] amounted to 0.65.

Regarding `CCN(CC)Cc1ccc(OC)c(-c2cc3c(-c4cccc(C(C)C)c4)ccnc3[nH]2)c1`, in data set [1], the half-inhibitory concentration (IC50) was 1300 nM and the negative-log IC50 (pIC50) is listed as 6. In data set [2], this compound displayed a logD of 4.45.

Turning to `CCN(CC)Cc1ccc(OC)c(-c2cc3c(-c4ccc(C(C)C)c(C(=O)O)c4)ccnc3[nH]2)c1`, in data set [1], the IC50 came to 1380 nM and the pIC50 turned out to be 4.9.

Consider `CCN(CC)Cc1ccc(O)c(-c2cc3c(-c4ccc(C(=O)O)c(C(C)C)c4)ccnc3[nH]2)c1`, for which, in [1], the IC50 is 22 nM and the pIC50 was found to be 7.7. Besides, the EC50 with Plasmodium falciparum [12] (read-out: EC50) came to 3530 nM. Moreover, in data set [2], the logD was determined as 0.59.

Regarding `COc1ccc(CN2CCOCC2)cc1-c1cc2c(-c3ccc(C(=O)O)c(C(C)C)c3)ccnc2[nH]1`, in data set [1], the 50% inhibitory concentration (IC50) stood at 9 nM and the pIC50 is 8.

For the compound `CCN(CC)Cc1ccc(OC)c(-c2cc3c(-c4ccc(C(=O)O)c(C)c4)ccnc3[nH]2)c1`, in [1], the concentration for half-maximal inhibition (IC50) amounted to 24 nM and the pIC50 amounted to 7.6. Moreover, in the data set on Plasmodium falciparum [12] (read-out: EC50), the EC50 is 1180 nM. Besides, the EC50 in the data set on Plasmodium falciparum [12] (read-out: pEC50 (converted)) is 2510 nM. In addition, the logD in [2] came out at 0.66.
